# Screens (PubChem)
# EBI2 antag: EBI2 (human) antagonism; EBI2 beta-arrestin recruitment, luminescence, 7a,25-OHC stimulated; inhibition, % at 5 µM; hit rate 0.81% among 360,000; AID 651636; in the data active = inhibition above about 38%;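 note: enzyme fragment complementation signal reports receptor beta-arrestin coupling in cells; 0% = agonist plus DMSO wells and 100% = wells without agonist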
# CXCR6 block: blocks human CXCR6 beta-arrestin recruitment. hit rate 0.36% among 360,000. inhibition, % at 20 µM. O00574. CHO-K1 PathHunter CXCR6 beta-arrestin, luminescence; in the data active = inhibition above about 34%, passing the limit was not always enough;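 note: antagonist mode with CXCL16 agonist at 10 nM final; 0% = 10 nM CXCL16 with DMSO and 100% = unstimulated wells without agonist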
# Target sequence (O00574 whole entry, looked up): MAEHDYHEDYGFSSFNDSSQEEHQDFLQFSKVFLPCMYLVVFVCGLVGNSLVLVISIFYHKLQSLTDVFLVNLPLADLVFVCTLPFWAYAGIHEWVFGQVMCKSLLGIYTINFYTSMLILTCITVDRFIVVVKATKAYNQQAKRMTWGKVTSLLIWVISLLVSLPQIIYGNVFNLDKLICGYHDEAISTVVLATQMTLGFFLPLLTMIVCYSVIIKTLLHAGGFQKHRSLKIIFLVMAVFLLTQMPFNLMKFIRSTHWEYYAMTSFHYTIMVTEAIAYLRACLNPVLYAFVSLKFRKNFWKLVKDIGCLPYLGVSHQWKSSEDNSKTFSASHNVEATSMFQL
# APJ antagonist: antagonists of human APJ apelin receptor. P35414. CHO-K1 APJ beta-arrestin complementation, luminescence. inhibition, % at 20 µM. hit rate 0.32% among 330,000. AID 2521;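 active = inhibition above about 40% at 20 µM, limit read from the data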;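 note: cells challenged with 10 nM apelin-13 agonist together with compound; plate controls were apelin-13 plus DMSO wells for no effect and DMSO wells lacking apelin-13 for full effect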
# CCR6 antag: CCR6 (human) receptor antagonism. P51684. AID 493098. hit rate 0.49% among 340,000. inhibition, % at 20 µM. CHO-K1 CCR6 PathHunter beta-arrestin, luminescence, CCL20-stimulated;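 active = compounds whose inhibition of the agonist-driven luminescence signal at 20 µM reaches about 50%, limit read from the data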;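 note: cells stimulated with CCL20 at 14 nM final; plate controls were DMSO with CCL20 for no effect and DMSO without agonist for full effect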
# Target sequence (P51684 whole entry, looked up): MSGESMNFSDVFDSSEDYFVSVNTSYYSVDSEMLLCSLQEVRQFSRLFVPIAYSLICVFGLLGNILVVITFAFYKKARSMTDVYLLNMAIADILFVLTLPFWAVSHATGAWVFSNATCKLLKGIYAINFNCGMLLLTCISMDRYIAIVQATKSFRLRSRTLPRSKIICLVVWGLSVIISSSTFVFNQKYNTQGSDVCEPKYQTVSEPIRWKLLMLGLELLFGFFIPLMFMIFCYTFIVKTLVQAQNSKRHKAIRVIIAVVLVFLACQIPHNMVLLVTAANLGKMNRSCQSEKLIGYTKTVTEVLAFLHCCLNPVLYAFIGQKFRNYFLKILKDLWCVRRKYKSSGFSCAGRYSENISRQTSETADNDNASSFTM
# APJ ag: activates the human apelin receptor APJ; CHO-K1 APJ PathHunter beta-arrestin, luminescence; 0% DMSO wells, 100% apelin; hit rate 0.11% among 330,000; P35414; activation, % at 20 µM;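 active = activation more than six SD over the plate average, tested at 20 µM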;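 note: 0% = DMSO alone and 100% = apelin-13 at 10 nM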
#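 Material: engineered CHO-K1 APJ arrestin reporter cells; amount: 1000 CHO-K1 reporter cells seeded per well; incubation: compound stimulation 90 min at 25 °C, detection 60 min; signal: luminescent beta-gal fragment complementation, chemiluminescent substrate; read-out basis: APJ agonist activity; controls: DMSO-only wells as negative, 10 nM Apelin-13 as positive control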
# EBI2 conf: EBI2 (human) antagonism, single concentration confirmation; shares compounds with EBI2 antag; EBI2 beta-arrestin luminescence, 7a,25-OHC antagonism; inhibition, % at 5 µM; hit rate 29% among 2,400; AID 651997;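 active = inhibition of at least 50%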
# EBI2 agonist: counter-screen for EBI2 antagonists: EBI2 agonist activity. activation, % at 5 µM. shares compounds with EBI2 antag. EBI2-expressing cells, agonist mode, luminescence, 60 min; 0% vehicle, 100% 7α,25-dihydroxycholesterol control. 2,400 tested, under 10 active;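 active = activation of at least 50%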
# bGal counter: inhibits E. coli beta-galactosidase, counter-screen for EBI2 antagonists; purified beta-galactosidase, luminescent Galacton Star, 15 min; inhibition, % at 5 µM; hit rate 1% among 2,400; AID 652176; shares compounds with EBI2 antag;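 active = replicate-average signal at least 3 plate SD below neutral wells, shown as high inhibition, flagging enzyme-inhibiting false positives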;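 note: 0% = DMSO wells with enzyme and 100% = wells lacking enzyme; higher means stronger loss of beta-gal luminescence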
# An asterisk follows results filed as active; x = not tested or not shown. The list is not random: actives were taken first. Their share in the collection is about 1.5%.
SMILES,EBI2 antag,CXCR6 block,APJ antagonist,CCR6 antag,APJ ag,EBI2 conf,EBI2 agonist,bGal counter
COc1ccc(N2CCN(C(=O)c3ccc4c(c3)CC(c3ccccc3)OC4=O)CC2)cc1 (configuration not stated),91.3*,5.3,21.2,8.8,-9.0,78.4*,-0.4,5.9
N#C/C(=C/c1ccc(-c2ccccc2)o1)c1nc(-c2cccs2)cs1,12.5,11.9,x,16.6,x,x,x,x
O=C(c1ccc(Cl)cc1)N1CCN(CCOc2ccccc2)CC1,45.6*,-2.5,2.7,7.2,-5.4,10.7,0.6,4.8
CCOc1ccccc1C(=O)NCC(=O)NCCSc1ccc(Br)cc1,26.5,-5.2,x,16.3,x,x,x,x
CC(C)COC(=O)N1CCCCC1c1cc(C(=O)NCc2ccc(F)cc2)no1 (configuration not stated),13.3,1.2,x,x,x,x,x,x
CC(C)CCNc1nnnc2c1sc1nc(N3CCOCC3)c3c(c12)CC(C)(C)SC3,51.9*,10.0,11.8,1.0,-2.4,42.8,-1.7,-3.5
COc1ccccc1N(C(=O)c1ccncc1)c1nc(-c2ccc([N+](=O)[O-])cc2)cs1,55.1*,-9.4,-2.7,6.7,6.3,74.2*,1.2,0.9
Cc1ccc(C2C(C#N)=C(N)Oc3n[nH]c(-c4cccs4)c32)cc1 (configuration not stated),-4.5,-0.5,-9.3,19.6,0.9,x,x,x
CC(=O)CCc1ccc(Oc2nc(-c3cccnc3)nc3ccccc23)cc1,53.9*,-7.1,-8.4,4.6,-3.4,25.0,1.4,3.1
COC(=O)c1cc(=O)n(CCc2ccc(OC)c(OC)c2)c(=Nc2ccc(F)c(Cl)c2)s1,63.5*,14.7,13.9,17.2,-1.7,62.1*,-1.4,-7.7
CCN(c1ccccc1)S(=O)(=O)c1ccc(C(=O)N2CCN(c3ccccc3F)CC2)cc1,0.2,-0.9,x,x,x,x,x,x
c1ccc(-c2cc3cc4c(cc3cn2)OCO4)cc1,7.0,-26.5,1.2,-0.2,5.1,x,x,x
O=C(/C=C/c1cccc(F)c1)N1CCN(c2ccccn2)CC1,76.9*,5.6,-21.7,3.7,-1.3,61.3*,0.3,-5.6
Cc1ccc(NC(=O)C2(C)CCN2Cc2csc3ccccc23)cc1 (configuration not stated),10.5,-0.5,x,x,x,x,x,x
CCOC(=O)C1CCN(CC(=O)Nc2cc(C)nn2-c2nc3ccccc3s2)CC1,54.8*,11.8,8.1,4.0,-3.1,21.8,0.8,-9.3
CC(=NNC(=S)N1CC2CCC(CC2)C1)c1ccncn1,-14.1,-7.8,x,-5.3,x,x,x,x
CCOC(=O)C1CCCN(C(=O)/C=C/c2ccc(Cl)cc2)C1 (configuration not stated),46.5*,-5.5,-2.3,19.4,-0.5,21.7,-0.5,-7.4
O=C1OC(c2ccccc2)Cc2cc(C(=O)N3CCN(c4ccc(F)cc4)CC3)ccc21 (configuration not stated),90.0*,-1.3,5.2,1.2,1.1,58.1*,1.0,8.0
CCOC(=O)c1cnc2c(cnn2C)c1Oc1ccc(OC)cc1,3.7,-4.2,26.2,13.0,-4.5,x,x,x
COc1ccc(/C=C2\C(=O)ON=C2c2ccccc2)cc1,-6.5,-6.0,-1.1,-12.5,2.5,x,x,x
CCCCCCCCCCn1c2c(c(=N)c3c1CCC3)CCC2,-6.9,-11.3,27.3,18.7,-4.4,x,x,x
S=C(NCC1CCCO1)N1CCN(c2nc(-c3ccccc3)cs2)CC1 (configuration not stated),40.2*,-2.7,1.7,-8.3,1.6,22.3,-1.1,-8.2
CC(C)Sc1nc2sc(-c3ccccc3)cc2c(=O)n1N,50.8*,-0.2,7.2,21.2,-3.9,9.0,-0.5,-11.9
CC1=CCC[C@@H]2[C@]3(CC/C(=C/CO)CO)CO[C@@]2(C1)[C@@H](O)C[C@H]3C,2.7,1.9,x,x,x,x,x,x
O=S(=O)(NCCOc1ccccc1Cl)c1ccc2oc3ccccc3c2c1,-10.1,-4.1,-2.6,15.9,3.7,x,x,x
SMILES,EBI2 antag,CXCR6 block,APJ antagonist,CCR6 antag,APJ ag,EBI2 conf,EBI2 agonist,bGal counter
O=C(c1ccco1)N1CCc2[nH]nc(-c3ccc(Cl)cc3)c2C1,41.4*,7.0,3.3,5.7,-2.4,25.4,0.1,7.1
CCOC1=C2CN(S(=O)(=O)c3ccc(C)cc3)C(c3ccc(C)cc3)CC2N(S(=O)(=O)c2ccc(C)cc2)C(c2ccccc2)C1 (configuration not stated),1.1,x,x,x,x,x,x,x
O=C(c1ccc2ccccc2c1)N1CCN(S(=O)(=O)/C=C/c2ccccc2)CC1,90.0*,0.7,8.0,21.5,-2.7,77.1*,0.2,-5.5
Cc1ccc(OCC(O)CNS(=O)(=O)c2ccccc2C(=O)N2CCCCC2)cc1 (configuration not stated),46.5*,-7.7,0.3,6.4,-5.5,6.6,-0.6,-12.8
Cc1ccc(SCC(=O)N2CCN(c3ccccn3)CC2)cc1,73.0*,0.8,-9.7,-0.3,-2.0,50.2*,2.7,4.0
O=C(c1ccc(-c2ccccc2)cc1)N1CCN(C(=O)c2ccco2)CC1,71.5*,-0.9,8.5,5.3,-3.4,34.6,1.6,7.0
CN1C2CCC1/C(=C\c1ccc(F)cc1)C(=O)/C2=C/c1ccc(F)cc1,20.2,0.0,12.4,23.4,-1.7,x,x,x
Cc1ccccc1NC(=O)Nc1nc(C(N)c2ccccc2)cs1 (configuration not stated),-7.7,0.0,x,x,x,x,x,x
CCC(=O)c1ccc(OCC(O)CN2CCN(C(c3ccccc3)c3ccccc3)CC2)cc1 (configuration not stated),74.8*,10.6,15.9,0.3,-1.6,46.3,3.2,3.2
Cc1ccc(C(=O)N2CCN(c3ccc([N+](=O)[O-])c(NCc4ccco4)c3)CC2)cc1,41.6*,7.9,-8.0,15.0,-4.3,12.9,-1.0,-6.1
COc1ccc(-c2ccc(C(=O)Nc3cccc(C(F)(F)F)c3)c3occc23)c(C)c1,42.9*,4.2,x,x,x,9.3,-1.6,-12.5
COc1ccc(/C=N/NC(=O)CNC(=O)/C=C/c2ccccc2OC)cc1,76.8*,-0.7,0.1,-4.6,-3.0,56.8*,0.0,-16.6
COc1cc(-c2ccc3c(=O)c4ccccc4sc3c2)cc(OC)c1OC,44.1*,-5.6,1.3,-7.7,-2.3,27.5,-0.8,-9.9
O=C(NN=Cc1c[nH]c2ccccc12)NN=Cc1c[nH]c2ccccc12,74.2*,-6.1,x,x,x,62.0*,1.2,5.3
O=C(Cc1ccc(S(=O)(=O)N2CCOCC2)s1)Nc1ccccc1Br,7.8,-11.5,-21.2,-2.4,2.2,x,x,x
O=C(c1cc(-c2ccc(F)cc2)no1)N1CCN(Cc2ccc3c(c2)OCO3)CC1,75.9*,-10.1,20.3,0.3,-4.5,49.1,0.9,3.1
CCOC(=O)c1ccc(N2N=C(C)/C(=C/C=C/c3ccco3)C2=O)cc1,10.9,14.3,22.8,-12.9,-5.9,x,x,x
Cc1cc(C)c2cc(C(=O)N3CCC(C(=O)c4ccc(F)cc4)CC3)[nH]c2c1,89.9*,-3.1,-1.4,13.6,1.1,83.7*,1.3,1.2
CCOC(=O)c1cnc2cc(Cl)c(OC)cc2c1NCC1CCCO1 (configuration not stated),41.4*,1.7,11.8,15.1,0.8,31.2,-1.0,-20.0
